PglD inh – blocks C. jejuni PglD acetyltransferase activity | purified PglD enzyme, DTNB colorimetric CoA detection | 360,000 compounds, 0.098% hits | AID 602405 | inhibition, % at 12.5 µM; in the data active means inhibition above about 16%, passing the limit was not always enough; inconclusive means no clear call, values can overlap the other calls
SIRT5 block – sirtuin-5 (human) deacylase inhibition; Q9NXA8; Purified SirT5, succinyl-peptide AMC, trypsin-coupled fluorescence; inhibition, % at 15 µM; 330,000 compounds, 1.1% hits; AID 652115; in the data active means inhibition above about 15%; inconclusive means no clear call, values can overlap the other calls
Target sequence (Q9NXA8 whole entry, looked up): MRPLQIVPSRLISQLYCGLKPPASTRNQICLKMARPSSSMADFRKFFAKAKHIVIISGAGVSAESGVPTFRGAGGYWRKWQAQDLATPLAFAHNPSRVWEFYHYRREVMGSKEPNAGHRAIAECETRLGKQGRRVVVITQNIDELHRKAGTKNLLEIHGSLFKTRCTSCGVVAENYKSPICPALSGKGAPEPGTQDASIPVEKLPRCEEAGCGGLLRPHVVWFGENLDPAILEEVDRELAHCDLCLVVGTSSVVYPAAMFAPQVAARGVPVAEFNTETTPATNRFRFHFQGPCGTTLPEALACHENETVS
ERAP1 HTS inh – inhibitors of human ERAP1 aminopeptidase | 340,000 compounds, 0.15% hits | AID 652197 | recombinant ERAP1, Leu-AMC fluorescence, 60 min | inhibition, % at 10.7 µM;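 active means mean replicate inhibition of at least 30%, or all replicates individually reaching that 30% level; inactive means mean below 30% and not every replicate reaching it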;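 further: 0% = neutral control wells and 100% = L-leucinethiol positive control wells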
DENV2 CPE – inhibitors of DENV2 cytopathic effect; DENV2-infected cells, cytopathic effect rescue, plate reader; CPE inhibition, % at 9.99 µM; 350,000 compounds, 1.7% hits; AID 651640; in the data active means CPE inhibition above about 20%, passing the limit was not always enough; inconclusive means no clear call, values can overlap the other calls; tested in BHK-21 cells;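 further: 0% = median of neutral control wells and 100% = median of positive control wells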
E-sel inducer – induces E-selectin expression in human endothelial cells; AID 686992; P16581; activation, % at 7.58 µM; HUVEC E-selectin immunofluorescence imaging; normalized: neutral wells 0, TNF-alpha wells 100; 260,000 compounds, 0.37% hits;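 active means mean E-selectin-positive cell signal at least 10% of the positive control, reached in at least 60% of replicates, without over 20% cell loss; inconclusive means no rule given, readout overlaps actives, possibly toxicity-flagged; inactive means the rest, including those meeting only one limit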
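material = human umbilical vein endothelial cells (HUVEC), E-selectin induction | quantity = 3,000 cells/well | medium = EGM-2 growth medium on 0.1% gelatin-coated wells | technique = immunofluorescence imaging | read-out basis = % PE-positive cells | control set = TNF-alpha positive control, DMSO neutral control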
* marks the source's active call; other numbers are inactive results; ? = inconclusive; . = no result given. Rows were chosen to be rich in hits. Some 2.5% of all compounds tested hit in one or more screens of this group.

SMILES	PglD inh	SIRT5 block	ERAP1 HTS inh	DENV2 CPE	E-sel inducer
COc1cccc(C2Cc3ccccc3C(=O)O2)c1 (stereo not drawn)	-1	.	.	.	.
CS(=O)(=O)Nc1ccc2c(c1)[C@@H]1C[C@H](CC(=O)NCc3ccncc3)O[C@@H](CO)[C@@H]1O2	-2	2	2	?	0
COc1ccccc1CC(=O)NNS(=O)(=O)c1ccc([N+](=O)[O-])cc1	-2	25*	.	-9	-1
O=C(Cn1cnc2c(NCc3ccccc3)ncnc21)NCC1CCCO1 (stereo not drawn)	-5	-2	2	75*	-1
COc1ccc(C2=NOC(C(=O)Nc3c(C)n(C)n(-c4ccccc4)c3=O)C2)cc1 (stereo not drawn)	3	-2	-3	-8	0
CCC1C(=O)NCCN1Cc1nc(-c2ccc(C)s2)oc1C (stereo not drawn)	0	1	0	-5	0
Fc1ccc(N2CCN(C3CCC(c4ccccc4)CC3)CC2)cc1 (stereo not drawn)	0	-1	-1	0	0
O=C(CN1CCCCCCC1)Nc1ccc(Cl)cc1Cl	.	0	3	-2	.
CCc1ccccc1NC(=O)CCC(=O)OCC(=O)c1ccc(-c2ccccc2)cc1	8	.	.	.	.
Cc1noc(C)c1S(=O)(=O)N(C)C[C@@H]1Oc2ccc(NC(=O)CCCCCC(=O)Nc3ccccc3N)cc2CC(=O)N([C@@H](C)CO)C[C@@H]1C	.	3	-2	29*	0
COc1cc(NC(=O)C23CC4CC(C2)CC(n2cnc([N+](=O)[O-])n2)(C4)C3)cc(OC)c1	2	.	.	.	.
CCS(=O)(=O)N[C@@H]1CC[C@H](CC(=O)Nc2ccc(-c3ccccc3)cc2)O[C@@H]1CO	0	.	1	-2	0
CCOC(=O)[C@@H]1[C@H]2COc3ccc(Br)cc3[C@@H]2N2C(=O)N(c3cccc(Cl)c3)C(=O)[C@@]12C	2	.	.	68*	0
COc1ccc(NC(=O)CN(C)C(=O)c2cc(S(=O)(=O)N3CCCCCC3)ccc2OC)cc1	3	7	11	-10	1
CCOc1cc(C=NN2CCCCCC2)ccc1O	1	31*	1	-8	0
Cc1ccc(S(=O)(=O)N(C)C[C@@H]2OCCCC[C@H](C)Oc3ccc(NC(=O)C4CCCCC4)cc3C(=O)N([C@H](C)CO)C[C@@H]2C)cc1	-2	.	.	24*	1
C[C@@H]1CN([C@@H](C)CO)C(=O)Cc2cc(NC(=O)NC3CCCCC3)ccc2O[C@H]1CN(C)CC1CC1	-8	-4	0	41*	-2
O=S(=O)(O)c1cc(O)c2cc(Nc3ccccc3)ccc2c1	2	.	43*	-2	0
CCN(CC)S(=O)(=O)c1ccc(N2CCOCC2)c(NC(=O)c2ccc(NC(C)=O)cc2)c1	.	15*	4	0	0
C[C@H]1CN([C@@H](C)CO)C(=O)CCCn2cc(nn2)CO[C@@H]1CN(C)CC1CCCC1	2	1	-1	?	0
O=C(c1cccc(F)c1)N1C[C@@H]2[C@H](c3ccccc31)[C@@H](CO)N2C(=O)C1CC1	2	0	0	55*	0
COCCNc1ncnc2c1ncn2[C@H]1CN(Cc2ccc(Cl)cc2)C[C@@H](CO)O1	-2	.	-1	-1	0
CN1CCN(C(=O)C[C@H]2CC[C@H]3[C@@H](COC[C@@H](O)CN3S(=O)(=O)c3cccc(Cl)c3)O2)CC1	0	-6	-2	76*	0
CCn1c(SCc2ccccc2F)nnc1-c1ccncc1	.	6	0	2	0
CC(C)NC(=O)N(C)C[C@H]1Oc2ccc(NC(=O)Nc3ccc4c(c3)OCO4)cc2C(=O)N([C@H](C)CO)C[C@H]1C	-2	1	-1	?	-1
SMILES	PglD inh	SIRT5 block	ERAP1 HTS inh	DENV2 CPE	E-sel inducer
COc1ccccc1OCCNC(=O)C1CCCCC1	2	-6	32*	1	0
O=C(CN1CCOCC1)N1CCCCN2[C@H](C1)[C@@H](c1ccc(/C=C/c3ccccc3)cc1)[C@@H]2CO	-3	-2	5	6	0
OCCN(Cc1ccccc1)Cc1ccc(Cl)cc1Cl	0	.	.	.	.
Cc1cc(S(=O)(=O)NC(=O)[C@H]2O[C@@H](n3ccc(=O)[nH]c3=O)[C@H](O)[C@@H]2O)ccc1Br	.	-2	-5	20*	0
C[C@@H]1CCCCO[C@@H](CN(C)C(=O)NC2CCCCC2)[C@H](C)CN([C@@H](C)CO)C(=O)c2cc(NC(=O)NC3CCCCC3)ccc2O1	2	2	2	3	0
COC(=O)C(CCSC)NC(=O)Cn1ncc2c(=O)oc3ccc(C)cc3c21 (stereo not drawn)	-3	-10	6	2	1
O=c1c2ccccc2c(-c2n[nH]c(=S)o2)nn1Cc1ccccc1	.	.	-1	0	.
O=C(O)C[C@H]1C[C@@H]2c3cc(NC(=O)Cc4ccncc4)ccc3O[C@@H]2[C@@H](CO)O1	3	2	-2	90*	0
CO[C@@H]1CN(C)C(=O)c2ccc(NC(=O)c3ccccn3)cc2OC[C@@H](C)N(C(=O)C2CC2)C[C@H]1C	5	.	-2	3	.
C=CC(=O)N(CCC)C(c1ccccc1)c1ccccc1OC (stereo not drawn)	5	21*	0	-10	0
C[C@H](CO)N1C[C@H](C)[C@@H](CN(C)C(=O)Nc2ccc(C(F)(F)F)cc2)Oc2ccc(NC(=O)Cc3cn(C)c4ccccc34)cc2CC1=O	1	4	0	0	34*
CC(C)C(NS(=O)(=O)c1ccc2c(c1)C(C)(C)C(=O)N2C)C(=O)NCc1ccccc1Cl (stereo not drawn)	.	-3	-3	80*	0
O=C1NC(=S)S/C1=C/c1ccc(OC(=O)c2ccco2)cc1	-7	81*	1	-8	.
CCCCC[C@H](C)N1C[C@@H](COCc2ccccc2)Oc2cc(N3CC[C@H](N(C)C)C3)ccc2S1(=O)=O	.	-4	2	61*	0
OCc1cn(-c2ccccc2)nc1-c1ccc(Br)cc1	-9	-1	-3	48*	0
C[C@H]1CN([C@@H](C)CO)C(=O)c2cc(-c3ccncc3)cnc2O[C@H]1CN(C)C(=O)c1ccncc1	-2	16*	2	-6	1
COc1ccc(S(=O)(=O)N[C@@H]2C=C[C@@H](CC(=O)NCCc3ccccc3)O[C@@H]2CO)cc1	-2	-1	-1	39*	0
CC(=O)NC(=O)c1nnn(Cc2ccccc2)c1NC(C)=O	1	.	.	.	.
Cc1nn(-c2ccccc2)c(C)c1NC(=O)COC(=O)c1cc([N+](=O)[O-])ccc1NCCO	-6	3	4	10	.
Cc1noc(C)c1NC(=O)N(C)C[C@H]1Oc2ccc(NS(=O)(=O)c3cn(C)cn3)cc2CC(=O)N([C@H](C)CO)C[C@@H]1C	-1	3	0	48*	.
CCCCCCCCCCCCCCCC[n+]1ccccc1	5	6	75*	?	?

From PubChem BioAssay
